From ChEMBL document CHEMBL1140079, “Discovery of orally bioavailable cathepsin S inhibitors for the reversal of neuropathic pain” (J Med Chem, 2008) come the findings set out here.

By half-life is commonly meant how long it takes for the measured level to halve. Read a high half-life as slow loss. By IC50 is commonly meant the point on the concentration scale where inhibition reaches its midpoint. A higher IC50 goes with weaker potency in that assay.

The nature of series [1]: Terminal elimination half life in Sprague-Dawley rat at 1 mg/kg, iv by LC/MS analysis. Format: ADME, organism-based. The arrangement: dose 1 mg/kg, route intravenous. The note with it: in vivo. Summed up: (§1)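 Male Sprague-Dawley rats dosed orally at 3 mg/kg as a suspension and intravenously at 1 mg/kg as a bolus. Plasma levels quantified by LC/MS. Oral AUC and Cmax dose-normalized to 1 mg/kg. Means ± SD of three individual experiments.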

The nature of series [2]: Volume of distribution in Sprague-Dawley rat at 1 mg/kg, iv and 3 mg/kg, po by LC/MS analysis. The settings on record: in vivo. Format: ADME, organism-based. Summed up:
as §1

Series [3] concerns the target T1, Procathepsin L (Rattus norvegicus, UniProt P07154).
T1 sequence (P07154 whole entry): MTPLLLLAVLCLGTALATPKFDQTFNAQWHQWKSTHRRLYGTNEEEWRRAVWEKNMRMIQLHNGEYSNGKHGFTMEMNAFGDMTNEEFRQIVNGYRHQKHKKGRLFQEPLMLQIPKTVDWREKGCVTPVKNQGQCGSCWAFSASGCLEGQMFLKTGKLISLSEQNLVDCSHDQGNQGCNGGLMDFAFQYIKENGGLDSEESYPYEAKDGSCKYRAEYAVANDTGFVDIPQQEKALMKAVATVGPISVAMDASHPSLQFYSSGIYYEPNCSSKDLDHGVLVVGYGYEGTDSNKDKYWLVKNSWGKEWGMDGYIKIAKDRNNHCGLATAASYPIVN
Nature of the series: Inhibition of rat cathepsin L by fluorescence assay. Summed up: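 Recombinant rat cathepsins K, L, S (137Gly and 137Cys forms) and mouse cathepsin S in a fluorescence assay. Substrates: Z-Phe-Arg-MCA for K and L, Z-Leu-Leu-Arg-MCA for S. IC50 reported as means ± SD of three experiments.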

The species entered for series [4] is Rattus norvegicus. Nature of the series: Selectivity for rat cathepsin S glycine 137 mutant over rat cathepsin B. Summed up:
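Recombinant rat cathepsins in a fluorescence assay with MCA substrates: Z-Leu-Leu-Arg-MCA for cathepsin S (137Gly form), Z-Phe-Arg-MCA for K and L, and Z-Arg-Arg-MCA for B. IC50 values were taken as means ± SD of three experiments, and selectivity was compared from the IC50 values against the S enzyme and each other cathepsin.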

Series [5] concerns the target T2, Cytochrome P450 1A2 (Homo sapiens, UniProt P05177).
T2 sequence (P05177 whole entry): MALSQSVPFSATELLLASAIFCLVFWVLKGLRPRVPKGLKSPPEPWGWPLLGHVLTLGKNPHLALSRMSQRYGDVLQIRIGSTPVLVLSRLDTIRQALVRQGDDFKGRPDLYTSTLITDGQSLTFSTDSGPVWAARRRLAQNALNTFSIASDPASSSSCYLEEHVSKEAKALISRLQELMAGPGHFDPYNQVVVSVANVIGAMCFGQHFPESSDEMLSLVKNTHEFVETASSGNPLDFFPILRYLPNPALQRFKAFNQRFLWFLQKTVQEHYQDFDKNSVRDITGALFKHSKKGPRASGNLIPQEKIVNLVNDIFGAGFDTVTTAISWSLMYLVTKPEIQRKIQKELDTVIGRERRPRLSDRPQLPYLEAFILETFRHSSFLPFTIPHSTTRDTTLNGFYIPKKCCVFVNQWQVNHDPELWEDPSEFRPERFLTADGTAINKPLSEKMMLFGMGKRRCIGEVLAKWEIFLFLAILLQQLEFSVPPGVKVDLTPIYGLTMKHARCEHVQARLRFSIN
Nature of the series: Inhibition of CYP1A2 at 10 uM. The class given is ADME. The procedure, abridged:
(§2)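 Tested against a panel of cytochrome P450 enzymes at a maximum concentration of 10 µM.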

Series [6] has as its target Cytochrome P450 2C9 (Homo sapiens, UniProt P11712). Nature of the series: Inhibition of CYP2C9 at 10 uM. Format: ADME. The procedure, abridged: as §2
The target in series [7] is Cytochrome P450 2D6 (Homo sapiens, UniProt P10635). Nature of the series: Inhibition of CYP2D6 at 10 uM. Format: ADME. The procedure, abridged: as §2
Series [8] is described as follows: Genotoxicity in liver S9 fraction by Ames test. Format: toxicity, subcellular. Summed up: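 Standard Ames test run with liver S9 enzyme.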
A general note: The Ames test detects mutagens through reverse mutation in bacteria.

Structures are written as SMILES.

Sequence of Cytochrome P450 2D6 (P10635 whole entry): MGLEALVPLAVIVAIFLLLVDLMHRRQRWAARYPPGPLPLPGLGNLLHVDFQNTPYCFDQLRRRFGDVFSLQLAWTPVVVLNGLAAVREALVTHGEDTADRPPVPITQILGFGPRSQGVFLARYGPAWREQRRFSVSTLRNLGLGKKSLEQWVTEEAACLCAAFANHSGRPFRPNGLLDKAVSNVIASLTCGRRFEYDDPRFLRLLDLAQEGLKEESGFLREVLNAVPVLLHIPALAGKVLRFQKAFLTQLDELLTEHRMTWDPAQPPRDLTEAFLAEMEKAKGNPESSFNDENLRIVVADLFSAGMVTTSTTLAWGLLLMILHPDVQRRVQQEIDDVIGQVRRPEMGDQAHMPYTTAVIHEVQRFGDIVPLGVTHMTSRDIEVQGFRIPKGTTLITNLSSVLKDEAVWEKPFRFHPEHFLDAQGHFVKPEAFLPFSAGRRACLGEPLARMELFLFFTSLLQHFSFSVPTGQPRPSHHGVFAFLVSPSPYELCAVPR
Sequence of Cytochrome P450 2C9 (P11712 whole entry): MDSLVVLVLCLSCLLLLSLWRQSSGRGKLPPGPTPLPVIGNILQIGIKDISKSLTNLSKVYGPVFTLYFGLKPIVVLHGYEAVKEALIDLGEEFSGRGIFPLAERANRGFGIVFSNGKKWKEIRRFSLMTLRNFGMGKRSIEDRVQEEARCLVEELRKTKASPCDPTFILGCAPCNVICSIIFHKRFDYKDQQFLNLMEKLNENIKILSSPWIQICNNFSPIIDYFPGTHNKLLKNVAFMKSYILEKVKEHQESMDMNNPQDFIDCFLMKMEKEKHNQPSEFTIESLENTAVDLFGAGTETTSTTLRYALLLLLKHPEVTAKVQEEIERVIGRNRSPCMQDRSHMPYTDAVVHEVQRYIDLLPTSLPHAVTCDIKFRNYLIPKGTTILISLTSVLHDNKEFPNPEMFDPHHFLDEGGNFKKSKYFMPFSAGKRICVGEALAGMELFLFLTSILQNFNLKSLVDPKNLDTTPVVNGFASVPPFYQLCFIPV

`CC(=O)N1CCN(c2ccc(OCc3cc4cnc(C#N)nc4n3CCC3CCC(F)(F)CC3)cc2)CC1`: the half-life in series [1] is 42 min. The Vd in series [2] turned out to be 3.7 L/kg. This compound registered an IC50 in series [3] above 10 µM. For the same compound, the Activity in series [4] is above 100; in series [5] it was “Not Active”; in series [6], “Not Active”; in series [7], “Not Active”; in series [8], “Non-toxic”.
